The values that follow come from ChEMBL document CHEMBL1833940, “Discovery of 3-(2,6-dichloro-3,5-dimethoxy-phenyl)-1-{6-[4-(4-ethyl-piperazin-1-yl)-phenylamino]-pyrimidin-4-yl}-1-methyl-urea (NVP-BGJ398), a potent and selective inhibitor of the fibroblast growth factor receptor family of receptor tyrosine kinase” (J Med Chem, 2011).

Active and inactive are the calls of the source. The rule behind the calls is not given here.

Series [1] can be described thus: Oral bioavailability in Wistar rat at 10 mg/kg. It counts as ADME, organism-based. The note with it: in vivo. In short, it runs like this:
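Female Wistar rats received 5 mg/kg iv into the femoral vein in NMP/PEG200 (1:9), or the monophosphate salt orally at 10 mg/kg (free base) in acetate buffer pH 4.6/PEG300. Serial sublingual plasma samples were taken from 0.083 to 24 h.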

Series [2] deals with Mus musculus. Nature of the series: Antiangiogenic activity in FVB mouse agar chamber model assessed as inhibition of VEGF-induced angiogenesis at 10 to 50 mg/kg, po administered for 4 days. It counts as functional, organism-based. In short, it runs like this:
(§1)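 Female FVB mice implanted subcutaneously with perfluoroalkoxy-Teflon chambers holding 0.8% agar with 20 U/mL heparin, with or without dog VEGF 2 μg/mL or bFGF 0.3 μg/mL. Oral dosing at 10, 30, 50 mg/kg/day in 10% NMP/PEG300 (5 mL/kg), started before implantation and continued 3 days. Capsules were removed 24 h after the last dose. Readout was capsule weight and Tie-2 by ELISA, as % inhibition against vehicle and no-growth-factor background.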

Series [3] deals with Protein kinase C theta type (Homo sapiens, UniProt Q04759). Nature of the series: Inhibition of recombinant PKCtheta. In short, it runs like this:
(§2)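 Purified recombinant kinases under optimized conditions with peptide substrates. ATP was set at each kinase's Km. Phosphorylation was read by microfluidic mobility-shift separation of substrate and product; IC50 determined.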

A further series concerns RT-4. Nature of the series: Antiproliferative activity against human RT4 cells overexpressing wild type FGFR3 after 72 hrs. Particulars: RT-4, 72 h. In kind it is functional, cell-based. In short, it runs like this: (§3)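 Bladder cancer lines from ATCC or DSMZ were seeded in 96-well plates (RT4, RT112 at 8500 cells/well; others at 5000 cells/well) in growth medium. Compound dilutions or DMSO were added 24 h later and incubated 72 h. Cells were fixed with glutaraldehyde, stained with 0.05% methylene blue and eluted with 3% HCl, then OD650 nm was read.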

For series [4], the target named is Phosphatidylinositol 3-kinase catalytic subunit type 3 (Homo sapiens, UniProt Q8NEB9). Put plainly: Inhibition of recombinant VPS34 by luminescent kinase assay.
Series [5] addresses ALK tyrosine kinase receptor (Homo sapiens, UniProt Q9UM73). Put plainly: Inhibition of recombinant ALK. The procedure, abridged:
(§4)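 Purified recombinant kinases under optimized conditions, with peptide substrates and ATP at each kinase's Km. Phosphorylation was read out by microfluidic mobility shift, and IC50 values were obtained.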

Series [6] in a line: Inhibition of LCK-B-mediated proliferation of mouse BAF3 cells transformed with Tel-kinase construct. In kind it is cell-based. The procedure, abridged: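 Murine BaF3 cells made IL-3-independent by a Tel-kinase fusion were grown in RPMI-1640 with 10% FBS. Cells were seeded at 4250 per well with DMSO-diluted compound and incubated 48 h at 37 °C. Viability was read by Bright-Glo luminescence.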

Another series relates to SW780. Nature of the series: Antiproliferative activity against human SW780 cells overexpressing wild type FGFR3 after 72 hrs. The note with it: SW780, 72 h. In kind it is functional, cell-based. In short, it runs like this: as §3
Series [7] deals with Protein kinase C alpha type (Homo sapiens, UniProt P17252). Put plainly: Inhibition of recombinant PKCalpha. The procedure, abridged: as §2
For series [8], the target named is Serine/threonine-protein kinase PLK1 (Homo sapiens, UniProt P53350). Put plainly: Inhibition of recombinant PLK1. In short, it runs like this:
as §2

The target of another series is Cytochrome P450 2C19 (Homo sapiens, UniProt P33261). Put plainly: Inhibition of CYP2C19 using CEC as substrate. In kind it is ADME. In short, it runs like this:
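Human CYP450 inhibition was measured with isoform-specific fluorogenic probe substrates: CEC for 1A2 and 2C19, MFC for 2C9, AMMC for 2D6. Incubation was at 37 °C with an NADPH-regenerating system in 384-well format. Metabolite was quantified by fluorescence, and IC50 was obtained by curve fitting.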

Another series concerns BaF3. Put plainly: Antiproliferative activity against mouse wild type BAF3 cells assessed as decrease in cell viability by luminescence-based assay. The procedure, abridged: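 IL-3-independent BaF3 or BaF3 Tel-TK cells were grown in RPMI-1640 with 10% FBS and seeded at 4250 cells/well in 384-well plates. Compound serially diluted in DMSO was pin-transferred, followed by 48 h at 37 °C, 5% CO2. Viability was read by Bright-Glo luciferase luminescence.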

The subject of series [9] is Rattus norvegicus. Put plainly: Toxicity in nude Rowett rat xenografted with human RT112 cells assessed as weight loss at 10 mg/kg, po qd administered for 20 days. In kind it is organism-based, RT-112. Details: dose 10 mg/kg, route oral. The note with it: in vivo, 480 h. In short, it runs like this: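 Female nude Rowett rats carried subcutaneous RT112 tumors (1 × 10^6 cells in Matrigel), starting at about 100 mm3. The monophosphate salt was gavaged daily for 20 days at 5, 10 or 15 mg/kg (free base) in acetate buffer pH 4.6/PEG300 (1:1), n = 8. Body weight and morbidity were monitored; ANOVA with Dunnett's test.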
Background: A xenograft is tissue or cells of one species grown in another, often human tumour cells in immunodeficient mice.

In series [10] the test system is Rattus norvegicus. Nature of the series: Inhibition of FGFR autophosphorylation in RT112 tumor bearing po dosed nude rowett rat assessed as decrease in pMAPK concentration administered as a single dose by Western blot analysis. In kind it is functional, organism-based. The procedure, abridged: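 RT112 subcutaneous xenografts in female nude Rowett rats (n = 4). Single oral gavage of the monophosphate salt at 4.25 or 8.51 mg/kg (free base equivalents) in acetic acid–acetate buffer pH 4.6/PEG300 (1:1). Tumors were collected at time points up to 24 h, frozen, homogenized and lysed. Western blots probed pFRS2(Tyr196) and pMAPK, with total FRS2, total MAPK or β-tubulin as loading controls.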

The subject of series [11] is Mus musculus. Put plainly: Antiangiogenic activity in po dosed FVB mouse agar chamber model assessed as inhibition of b-FGF-induced angiogenesis around the capsule. In kind it is functional, organism-based. The procedure, abridged:
as §1

The nature of series [12]: Cmax in plasma of RT112/luc1 cells implanted athymic nude mouse at 5 mg/kg, iv by LC/MS/MS analysis. In kind it is ADME, organism-based. Details: dose 5 mg/kg, route intravenous. The procedure, abridged:
(§5)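 Female athymic nude mice carried subcutaneous RT112/luc1 tumors (5×10^6 cells, 50% Matrigel; about 300–400 mm3). Dosing was either 5 mg/kg iv by tail vein in NMP/PEG200 (1:9) or 20 mg/kg oral suspension in PEG300/D5W (2:1). Groups of mice (n = 4) were sacrificed at 0.083–24 h. Plasma and tumor levels were measured by LC-MS/MS (LOQ 5 ng/mL, 10 ng/g).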

Series [13] deals with Serine/threonine-protein kinase WNK1 (Homo sapiens, UniProt Q9H4A3). Nature of the series: Inhibition of recombinant WNK1. The procedure, abridged:
as §2

Another series relates to Tumour. Nature of the series: Cmax in tumor of RT112/luc1 cells implanted athymic nude mouse at 5 mg/kg, iv by LC/MS/MS analysis. It counts as ADME, organism-based, Neoplasm. On the set-up: dose 5 mg/kg, route intravenous. Particulars: in vivo. In short, it runs like this:
as §5

For series [14], the target named is Tyrosine-protein kinase Mer (Homo sapiens, UniProt Q12866). Nature of the series: Inhibition of recombinant MER. In short, it runs like this: as §4
Series [15] deals with MAP kinase-activated protein kinase 2 (Homo sapiens, UniProt P49137). Nature of the series: Inhibition of recombinant MK2. In short, it runs like this:
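Purified recombinant kinases with peptide substrates and ATP at each kinase's Km. Read-out was microfluidic mobility shift.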

The nature of series [16]: Half life in plasma of RT112/luc1 cells implanted athymic nude mouse at 20 mg/kg, po by LC/MS/MS analysis. In kind it is ADME, organism-based. On the set-up: dose 20 mg/kg, route oral. In short, it runs like this: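 Female athymic nude mice carried subcutaneous RT112/luc1 tumors (5 × 10^6 cells in HBSS with 50% Matrigel, right flank; about 300–400 mm3). Dosed by oral gavage at 20 mg/kg as a suspension in PEG300/D5W (2:1, v/v). Groups (n = 4) were sacrificed at 0.083–24 h.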

Series [17] addresses Receptor tyrosine-protein kinase erbB-4 (Homo sapiens, UniProt Q15303). Nature of the series: Inhibition of recombinant ERBB4. The procedure, abridged: as §2

Serine/threonine-protein kinase PLK1, sequence (P53350 whole entry): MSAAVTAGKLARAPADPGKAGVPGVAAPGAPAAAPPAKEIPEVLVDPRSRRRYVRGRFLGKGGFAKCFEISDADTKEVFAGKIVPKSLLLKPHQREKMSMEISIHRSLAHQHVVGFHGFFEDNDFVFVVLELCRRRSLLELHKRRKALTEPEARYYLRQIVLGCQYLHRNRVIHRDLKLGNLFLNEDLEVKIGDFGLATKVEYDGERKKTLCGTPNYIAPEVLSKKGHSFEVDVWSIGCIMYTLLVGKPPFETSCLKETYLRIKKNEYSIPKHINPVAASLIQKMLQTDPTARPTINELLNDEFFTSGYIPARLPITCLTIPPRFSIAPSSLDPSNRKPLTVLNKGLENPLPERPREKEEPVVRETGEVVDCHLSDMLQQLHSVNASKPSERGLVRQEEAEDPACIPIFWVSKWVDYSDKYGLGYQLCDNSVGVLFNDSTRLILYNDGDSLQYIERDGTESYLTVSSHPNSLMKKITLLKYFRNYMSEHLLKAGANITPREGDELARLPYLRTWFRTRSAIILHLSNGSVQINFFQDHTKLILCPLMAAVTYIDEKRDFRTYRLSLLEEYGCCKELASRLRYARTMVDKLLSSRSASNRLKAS
ALK tyrosine kinase receptor, sequence (Q9UM73 whole entry): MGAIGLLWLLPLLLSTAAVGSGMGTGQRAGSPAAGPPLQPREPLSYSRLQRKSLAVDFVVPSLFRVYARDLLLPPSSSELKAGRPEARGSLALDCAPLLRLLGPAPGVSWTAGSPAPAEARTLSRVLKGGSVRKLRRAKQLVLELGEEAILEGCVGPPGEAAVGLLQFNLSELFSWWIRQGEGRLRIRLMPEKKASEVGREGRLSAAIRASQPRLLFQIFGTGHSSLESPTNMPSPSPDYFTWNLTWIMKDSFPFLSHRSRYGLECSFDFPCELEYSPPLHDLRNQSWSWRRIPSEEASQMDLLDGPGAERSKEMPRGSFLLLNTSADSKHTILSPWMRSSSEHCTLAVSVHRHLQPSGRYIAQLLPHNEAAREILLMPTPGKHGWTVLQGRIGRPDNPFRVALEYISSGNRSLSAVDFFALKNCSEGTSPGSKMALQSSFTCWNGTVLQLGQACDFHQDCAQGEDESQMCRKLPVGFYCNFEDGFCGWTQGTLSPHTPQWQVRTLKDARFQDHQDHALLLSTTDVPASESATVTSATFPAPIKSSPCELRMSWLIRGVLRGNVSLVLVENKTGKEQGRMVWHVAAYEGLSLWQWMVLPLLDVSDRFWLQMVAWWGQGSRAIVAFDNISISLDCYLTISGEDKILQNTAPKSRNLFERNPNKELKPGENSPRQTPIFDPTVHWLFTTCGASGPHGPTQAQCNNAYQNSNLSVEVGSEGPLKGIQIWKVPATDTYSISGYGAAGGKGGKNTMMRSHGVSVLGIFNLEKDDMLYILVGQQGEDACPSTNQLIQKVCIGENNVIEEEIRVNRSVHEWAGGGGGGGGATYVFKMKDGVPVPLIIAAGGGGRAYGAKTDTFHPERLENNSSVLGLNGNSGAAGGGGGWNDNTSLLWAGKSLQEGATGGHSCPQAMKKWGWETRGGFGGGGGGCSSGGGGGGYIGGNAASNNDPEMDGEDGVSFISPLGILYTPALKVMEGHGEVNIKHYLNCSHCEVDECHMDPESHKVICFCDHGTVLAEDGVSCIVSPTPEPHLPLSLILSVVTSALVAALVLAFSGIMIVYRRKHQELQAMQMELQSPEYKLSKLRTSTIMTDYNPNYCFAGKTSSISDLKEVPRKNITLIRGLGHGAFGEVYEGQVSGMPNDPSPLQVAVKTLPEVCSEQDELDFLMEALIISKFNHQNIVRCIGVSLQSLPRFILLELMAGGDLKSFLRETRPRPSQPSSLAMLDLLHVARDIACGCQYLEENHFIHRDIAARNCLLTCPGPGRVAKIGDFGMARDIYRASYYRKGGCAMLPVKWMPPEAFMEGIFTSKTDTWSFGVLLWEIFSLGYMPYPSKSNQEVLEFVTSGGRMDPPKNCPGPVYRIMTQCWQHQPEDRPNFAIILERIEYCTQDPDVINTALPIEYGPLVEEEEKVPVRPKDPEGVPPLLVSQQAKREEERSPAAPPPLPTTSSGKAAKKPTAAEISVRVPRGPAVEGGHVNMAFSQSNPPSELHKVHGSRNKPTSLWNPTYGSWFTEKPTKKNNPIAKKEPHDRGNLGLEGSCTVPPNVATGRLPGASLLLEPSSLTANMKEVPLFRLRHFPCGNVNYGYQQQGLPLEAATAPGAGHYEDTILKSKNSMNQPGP
Cytochrome P450 2C19, sequence (P33261 whole entry, canonical isoform): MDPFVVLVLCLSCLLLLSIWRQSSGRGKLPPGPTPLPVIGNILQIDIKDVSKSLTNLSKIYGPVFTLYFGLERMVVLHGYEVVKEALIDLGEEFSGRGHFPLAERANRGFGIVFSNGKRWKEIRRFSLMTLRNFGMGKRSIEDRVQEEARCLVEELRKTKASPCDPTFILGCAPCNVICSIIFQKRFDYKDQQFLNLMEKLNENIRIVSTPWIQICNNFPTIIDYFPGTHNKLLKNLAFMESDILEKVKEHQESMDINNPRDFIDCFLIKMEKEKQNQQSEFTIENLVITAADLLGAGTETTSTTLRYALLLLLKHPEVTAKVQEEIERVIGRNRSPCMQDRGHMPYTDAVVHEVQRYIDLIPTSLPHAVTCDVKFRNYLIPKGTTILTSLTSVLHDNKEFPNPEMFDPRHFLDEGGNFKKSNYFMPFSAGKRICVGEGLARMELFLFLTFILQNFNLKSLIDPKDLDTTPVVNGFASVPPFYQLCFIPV
Tyrosine-protein kinase Mer, sequence (Q12866 whole entry): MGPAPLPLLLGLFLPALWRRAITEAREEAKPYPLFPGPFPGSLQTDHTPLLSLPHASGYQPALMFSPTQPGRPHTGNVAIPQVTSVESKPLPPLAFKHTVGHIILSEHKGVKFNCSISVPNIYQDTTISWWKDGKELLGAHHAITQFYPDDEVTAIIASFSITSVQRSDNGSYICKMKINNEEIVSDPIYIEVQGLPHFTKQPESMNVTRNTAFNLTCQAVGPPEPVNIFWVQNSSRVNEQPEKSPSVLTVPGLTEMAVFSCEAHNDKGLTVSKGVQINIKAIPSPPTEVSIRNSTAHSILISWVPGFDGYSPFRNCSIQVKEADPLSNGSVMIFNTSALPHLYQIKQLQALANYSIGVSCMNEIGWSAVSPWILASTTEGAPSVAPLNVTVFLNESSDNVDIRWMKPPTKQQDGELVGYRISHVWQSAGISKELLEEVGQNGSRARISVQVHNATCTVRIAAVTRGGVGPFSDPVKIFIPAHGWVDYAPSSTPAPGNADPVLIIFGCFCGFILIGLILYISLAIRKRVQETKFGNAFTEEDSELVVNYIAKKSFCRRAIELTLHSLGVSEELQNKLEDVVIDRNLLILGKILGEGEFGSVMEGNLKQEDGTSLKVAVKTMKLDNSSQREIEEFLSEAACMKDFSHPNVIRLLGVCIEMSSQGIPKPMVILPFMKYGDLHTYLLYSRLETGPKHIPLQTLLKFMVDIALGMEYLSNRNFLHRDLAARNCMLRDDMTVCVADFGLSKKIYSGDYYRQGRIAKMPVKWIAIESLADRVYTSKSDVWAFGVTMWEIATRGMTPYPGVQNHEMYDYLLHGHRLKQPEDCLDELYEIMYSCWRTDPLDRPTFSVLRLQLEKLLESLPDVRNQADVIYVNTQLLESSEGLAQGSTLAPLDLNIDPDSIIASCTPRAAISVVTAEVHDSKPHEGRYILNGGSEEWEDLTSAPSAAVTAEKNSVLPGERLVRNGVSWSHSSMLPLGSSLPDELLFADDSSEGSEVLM
Protein kinase C theta type, sequence (Q04759 whole entry): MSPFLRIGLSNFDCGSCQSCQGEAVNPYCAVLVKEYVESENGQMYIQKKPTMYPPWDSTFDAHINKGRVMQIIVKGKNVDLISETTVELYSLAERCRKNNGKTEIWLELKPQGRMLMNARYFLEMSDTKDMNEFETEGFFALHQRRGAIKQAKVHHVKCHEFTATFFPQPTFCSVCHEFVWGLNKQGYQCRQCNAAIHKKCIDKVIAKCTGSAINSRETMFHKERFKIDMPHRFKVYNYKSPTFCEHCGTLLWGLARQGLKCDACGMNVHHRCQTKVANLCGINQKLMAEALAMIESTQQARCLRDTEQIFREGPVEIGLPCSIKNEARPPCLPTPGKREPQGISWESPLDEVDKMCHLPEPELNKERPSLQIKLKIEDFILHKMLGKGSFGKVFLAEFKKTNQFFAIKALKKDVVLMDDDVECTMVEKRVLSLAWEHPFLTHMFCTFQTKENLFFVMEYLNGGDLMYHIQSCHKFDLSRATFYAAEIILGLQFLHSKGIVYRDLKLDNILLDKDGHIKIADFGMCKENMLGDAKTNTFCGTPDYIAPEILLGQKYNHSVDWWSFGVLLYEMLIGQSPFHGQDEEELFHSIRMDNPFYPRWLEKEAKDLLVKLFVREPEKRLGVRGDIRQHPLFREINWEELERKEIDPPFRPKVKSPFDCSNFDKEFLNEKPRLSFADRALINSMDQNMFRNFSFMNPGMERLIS

Take `CCN1CCN(c2ccc(Nc3cc(N(C)C(=O)Nc4c(Cl)c(OC)cc(OC)c4Cl)ncn3)cc2)CC1.O=P(O)(O)O` [INFIGRATINIB PHOSPHATE]: the bioavailability (as a rule, dose-corrected exposure relative to a reference, in per cent) in series [1] is 51%. Besides, in the series on Mus musculus [2], the inhibition result was “inactive”. Further, the IC50 (commonly the midpoint of a concentration-inhibition curve) in [3] is > 10 µM; in the series with RT-4, 30 nM; in [4] it was > 10 µM; in series [5] it was > 10 µM; in [6] it was 2480 nM; in the series with SW780, 32 nM. Moreover, the IC50 is > 10 µM in [7]; > 10 µM in [8]; > 10 µM on Cytochrome P450 2C19; 1860 nM in the series on BaF3; > 10 µM in [13]; > 10 µM in [14]. The IC50 in [15] and in series [17] was > 10 µM each time. For the same molecule, in the series on Rattus norvegicus [9], the Activity worked out at 4%. The inhibition result with Rattus norvegicus [10] and in the series on Mus musculus [11] was “Dose-dependent effect” in each case. The values for the Cmax (in series [12]; in the series with Tumour) were 860 nM and 1.68 nmol/g, respectively. For the same molecule, the half-life (as a rule, the time in which the quantity being followed falls by half) in [16] was 258 min.
